Data on two molecules can be found in ChEMBL document CHEMBL1255196, “Radiosensitization of cancer cells by hydroxychalcones” (2010).

For one experiment, the system named is Nucleic Acid. The experiment is described as follows: Induction of Hsf1 DNA binding affinity in human HT-29 cells at 8 uM after 2 hrs. In kind it is cell-based. In outline: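 HT-29 cells were incubated with drug for 2 hr at 37°C (30 min is also stated for the treatment) and nuclear protein was extracted. Gel shift assay used a 32P-labelled rat Hsp70 heat shock element oligomer. Hsf1 identity was confirmed by antibody supershift.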

Experiment [1] has as its system HT-29. The experiment is described as follows: Induction in heat-induced cell killing in human HT-29 cells. In kind it is functional, cell-based. A digest of the protocol: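 HT-29 cells were treated with drug or DMSO and heated at 41°C for 2 hr. Medium was then replaced and cells grown 10-14 days. Colonies were stained and counted. Four flasks per condition.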

Experiment [2] concerns HT-29. The experiment is described as follows: Phototoxicity against human HT-29 cells at 10 uM irradiated with 4 Gy/min. In kind it is functional, cell-based.
Experiment [3] has as its system HT-29. The experiment is described as follows: Cytotoxicity against human HT-29 cells assessed as plating efficiency at 10 uM. In kind it is functional. In outline:
(§1)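 Colony formation assay of HT-29 cells exposed to drug or DMSO for 2 hr. Plating efficiency defined non-toxic concentrations, meaning plating efficiency above 80%. After 10 to 14 days colonies were fixed in 3:1 methanol/acetic acid for 15 min, stained with 0.5% crystal violet in methanol for 15 min, and counted to give percent survival.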

Experiment [4] has as its system HT-29. The experiment is described as follows: Phototoxicity against human HT-29 cells irradiated with 2 Gy/min. The experiment is classed as functional, cell-based.
The test system of experiment [5] is HT-29. The experiment is described as follows: Cytotoxicity against human HT-29 cells assessed as plating efficiency at 25 uM. The experiment is classed as functional. A digest of the protocol:
as §1

Experiment [6] has as its system HT-29. The experiment is described as follows: Cell cycle arrest in photoirradiated human HT-29 cells assessed as accumulation at subG0 phase after 48 hrs. In kind it is functional, cell-based. A digest of the protocol: (§2)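 They were fixed by adding cold 70% ethanol, washed in PBS, and stained with propidium iodide plus RNase for 30-45 min at 37°C. Flow cytometry scored polyploidy and sub-G0 cells 48 hr after irradiation.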

For experiment [7], the system named is HT-29. The experiment is described as follows: Phototoxicity against human HT-29 cells assessed as polyploidy formation at 10 uM irradiated with 4 Gy/min. In kind it is functional, cell-based. A digest of the protocol: as §2

Calls of active or inactive are those of the source. The calls are words filed in the database; no cut-off is given here.

Regarding `O=C(/C=C/c1ccccc1O)c1ccccc1O`, the outcome in the experiment on Nucleic Acid, in the experiment on HT-29 [1] and with HT-29 [2] was Active. Further, the Activity in the experiment on HT-29 [3] is recorded as above 80%.

For `O=C(/C=C/c1ccccc1)c1cc(O)ccc1O`, the result in the experiment on Nucleic Acid, with HT-29 [2], in the experiment on HT-29 [6] and with HT-29 [7] was Active. The results for the Activity result in the experiment with HT-29 [4] and in the experiment with HT-29 [5] were “Dose-dependent effect” and above 80%, respectively.
